Measured values gathered from unrelated publications.
Lines come from different studies, so protocols differ.
MAPK14 T106M: Mitogen-activated protein kinase 14 (MAPK14, Homo sapiens, UniProt Q16539, T106M)
MAPK14: Mitogen-activated protein kinase 14 (MAPK14, Homo sapiens, UniProt Q16539)

SMILES | target | test | conditions | endpoint | result
CCN(CC)CCNC(=O)c1c(C)[nH]c(/C=C2\C(=O)Nc3ccc(F)cc32)c1C | MAPK14 T106M | enzyme activity, inhibitor | 0.3 µM | inhibition | 5%
Cc1c(C(=O)O)cc(-c2ccc(C3CCNCC3)cc2)c2ccc(-c3ccc(C(F)(F)F)cc3)cc12 | MAPK14 | binding, competition with immobilised ligand | 1 µM | remaining binding | 100%
Cc1ccc(C(=O)Nc2ccc(CN3CCN(C)CC3)c(C(F)(F)F)c2)cc1C#Cc1cnc2cccnn12 | MAPK14 | enzyme activity, inhibitor | 23.5 nM | remaining activity | 29%
Cc1cc(-n2nc(Cc3cc(F)cc(C(F)(F)F)c3)nc2C)ccc1C(N)=O | MAPK14 | cell-free assay, competition with immobilised ligand | 1 µM | remaining binding | 95%
CNC(=O)c1cc(Oc2ccc(NC(=O)Nc3ccc(Cl)c(C(F)(F)F)c3)cc2)ccn1 | MAPK14 T106M | enzyme activity, inhibitor | 10 µM | inhibition | 90%
CC(C)(C)c1nc2c(s1)c1nc(N)ncc1c1ccc(NS(=O)(=O)c3c(F)cccc3F)c(F)c12 | MAPK14 | enzyme activity, inhibitor, radiometric | 1 µM | remaining activity | 96%
N#Cc1c(NC(=O)c2cccc3ccccc23)sc2c1CCCC2 | MAPK14 | cell-free assay | 0.5 µM | remaining signal | 98.1%
Cn1c(=O)n(-c2ccc(C(C)(C)C#N)cc2)c2c3cc(-c4cnc5ccccc5c4)ccc3ncc21 | MAPK14 | enzyme activity, inhibitor | 10 µM | remaining activity | 111%
COc1ccc2c(c1)O[C@@H](c1ccc(OC)c(OC)c1)C[C@H]2NC(=O)C1(c2ccc3c(c2)OC(F)(F)O3)CC1 | MAPK14 | cell-free assay, competition with immobilised ligand | 1 µM | remaining binding | 99%
Cc1sc(C(=O)NC2COC2)cc1-n1cc(NC(=O)Nc2c(F)cccc2Cl)cn1 | MAPK14 | enzyme activity, inhibitor | 10 µM | remaining activity | 93.2%
Nc1nc(Nc2ccccc2)sc1C(=O)c1c(F)cccc1F | MAPK14 | enzyme activity, inhibitor | 10 µM | remaining activity | 8%
O=C(Nc1cnn(-c2csc(C(=O)NC3COC3)c2)c1)Nc1ccccc1Cl | MAPK14 | enzyme activity, inhibitor | 5 µM | remaining activity | 142%
CN(C)C1CCN(CC#Cc2nn(C3CCCC3)c3nc(NCc4ccccc4)ncc23)C1 (stereo not drawn) | MAPK14 | enzyme activity, inhibitor, FRET | 0.1 µM | inhibition | 8%
Cc1cnc(NC2CCOCC2)nc1-n1cnc(C(=O)NC(CN)c2cc(F)cc(Cl)c2)c1 (stereo not drawn) | MAPK14 | enzyme activity, inhibitor, radiometric | 1 µM | remaining activity | 77%
Nc1nc(NC2CCCCC2)sc1C(=O)c1ccccc1 | MAPK14 | enzyme activity, inhibitor | 10 µM | remaining activity | 24%
COc1cc(/C=C/C(=O)CC(=O)/C=C/c2ccc(O)c(OC)c2)ccc1O | MAPK14 | enzyme activity, inhibitor | 1 µM | activity vs control | 104%
O=C(NC[C@@H]1[C@H]2CN(C(=O)OCc3cc(C(F)(F)F)cc(C(F)(F)F)c3)C[C@@H]12)c1ccc2[nH]nnc2c1 | MAPK14 | cell-free assay, competition with immobilised ligand | 1 µM | remaining binding | 100%
O=C1Nc2ccc(Cl)cc2C1=Cc1cc(Cl)c(O)c(Cl)c1 | MAPK14 | cell-free assay | 0.5 µM | remaining signal | 74.6%
COc1cc(Nc2cnc(C#N)c(O[C@H](C)CN(C)C)n2)ncc1-c1cnn(C)c1 | MAPK14 | enzyme activity, inhibitor, radiometric | 10 µM | remaining activity | 85%
O=C(NCCCC1CCCCC1)c1ccc(CNC(=O)c2cnn(-c3ccccc3)c2C(F)(F)F)cc1 | MAPK14 | cell-free assay, competition with immobilised ligand | 0.1 µM | remaining binding | 100%
Cc1cc(NC(=O)c2cccc3cc(-c4cccc5[nH]nc(N)c45)ccc23)ccc1F | MAPK14 T106M | enzyme activity, inhibitor | 0.1 µM | activity vs control | 96%
O=C(N[C@H]1CCCCC/C=C\C2C[C@@]2(C(=O)O)NC(=O)[C@@H]2C[C@@H](Oc3ccncc3)CN2C1=O)OC1CCCC1 (stereo partly drawn) | MAPK14 | binding, competition with immobilised ligand | 1 µM | remaining binding | 94%
Cc1ccc(NC(=O)c2ccc(C)c(C(F)(F)F)c2)cc1C#Cc1nn(C2CCC(O)CC2)c2ncnc(N)c12 (stereo not drawn) | MAPK14 T106M | enzyme activity, inhibitor | 10 µM | remaining activity | 88%
O=C1NC(c2ccccn2)Sc2ccccc21 (stereo not drawn) | MAPK14 | cell-free assay, competition with immobilised ligand | 1 µM | remaining binding | 81%
CSc1nc(-c2ccnc(N[C@@H](C)c3ccccc3)c2)c(-c2ccc(F)cc2)[nH]1 (racemic) | MAPK14 | cell-free assay | 0.5 µM | remaining signal | 7.64%
Cc1ccc(Nc2nccc(N(C)c3ccc4c(C)n(C)nc4c3)n2)cc1S(N)(=O)=O | MAPK14 T106M | enzyme activity, inhibitor | 0.3 µM | inhibition | 4%
CSc1cccnc1N1CCN(Cc2nc3ccccc3[nH]2)CC1 | MAPK14 | cell-free assay, competition with immobilised ligand | 1 µM | remaining binding | 100%
